# ANO1 activ: activators or potentiators of mouse TMEM16A chloride channel | HEK293 TMEM16A/YFP-H148Q/I152L, iodide quench fluorescence; active compounds read low | B-score at 10 µM | 340,000 tested, 0.3% active | AID 623877;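 active means fluorescence-ratio B-score plate-corrected deviation score at least 3 library SD below zero, with starting fluorescence score within 5 deviations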;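 further: channel opened by trigger with iodide after compound preincubation; score built on the fluorescence ratio of max minus min over baseline; more negative score means more quench and so TMEM16A activation or potentiation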
# Target sequence (Q8BHY3 whole entry, looked up): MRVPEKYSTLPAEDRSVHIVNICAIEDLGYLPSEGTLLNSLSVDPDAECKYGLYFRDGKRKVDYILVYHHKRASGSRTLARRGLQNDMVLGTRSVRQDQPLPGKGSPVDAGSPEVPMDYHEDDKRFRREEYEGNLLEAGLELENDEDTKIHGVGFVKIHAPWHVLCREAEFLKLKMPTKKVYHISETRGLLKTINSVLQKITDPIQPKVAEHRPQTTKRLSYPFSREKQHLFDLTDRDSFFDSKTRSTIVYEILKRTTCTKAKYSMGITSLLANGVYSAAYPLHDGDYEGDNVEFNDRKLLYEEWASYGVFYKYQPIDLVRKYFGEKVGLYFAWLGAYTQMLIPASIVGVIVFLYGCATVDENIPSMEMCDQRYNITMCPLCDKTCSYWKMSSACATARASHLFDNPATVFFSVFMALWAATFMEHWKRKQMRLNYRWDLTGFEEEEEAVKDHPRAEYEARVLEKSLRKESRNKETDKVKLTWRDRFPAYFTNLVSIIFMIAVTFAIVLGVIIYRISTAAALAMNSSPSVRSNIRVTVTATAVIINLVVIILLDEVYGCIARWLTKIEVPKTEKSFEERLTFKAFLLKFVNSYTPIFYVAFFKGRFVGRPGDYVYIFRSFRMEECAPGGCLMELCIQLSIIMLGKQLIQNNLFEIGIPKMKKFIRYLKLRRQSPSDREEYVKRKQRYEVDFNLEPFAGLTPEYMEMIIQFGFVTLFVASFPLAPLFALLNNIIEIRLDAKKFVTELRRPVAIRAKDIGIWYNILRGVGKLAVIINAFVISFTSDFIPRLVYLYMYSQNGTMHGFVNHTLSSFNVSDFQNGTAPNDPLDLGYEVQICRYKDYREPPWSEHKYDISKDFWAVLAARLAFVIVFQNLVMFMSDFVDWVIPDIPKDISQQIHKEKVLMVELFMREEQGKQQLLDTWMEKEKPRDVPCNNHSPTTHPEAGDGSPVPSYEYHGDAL
# TAAR1 ag: agonists of human TAAR1; Q96RJ0; CHO RD-HGA16 TAAR1, Fluo-8 calcium fluorescence; vehicle wells 0%, saturating PEA agonist 100%; activation, % at 3 µM; 360,000 tested, 0.99% active;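 active means activation above the mean activation of all test compounds in the run plus 3 SD, cut at about 38% in these data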
#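 Repeats: no replicates (n 1) | Material: CHO-derived RD-HGA16 cells with stable Gα16 and human TAAR1 | Technique: Kinetic Fluo-8 calcium fluorescence | Schedule: 17-24 h seeding, 75 min 37 °C dye, 30 min RT | Evaluation: % activation from peak over basal fluorescence ratio, DMSO-to-PEA scaled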
# ANO1 block: blocks the mouse calcium-activated chloride channel TMEM16A; Q8BHY3; HEK293 TMEM16A/YFP iodide influx fluorescence, ionomycin; 310,000 tested, 1.2% active; normalized B-score (activity score, 25-100; higher = stronger inhibition) at 10 µM;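 active means ratio plate-corrected score three or more library SD toward inhibition, starting fluorescence score within five deviations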;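 further: score derived from kinetic fluorescence span divided by baseline fluorescence per well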
# TAAR1 antag: human TAAR1 antagonism; Q96RJ0; CHO RD-HGA16 TAAR1, Fluo-8 calcium fluorescence, antagonist; inhibition, % at 3 µM; 360,000 tested, 1.5% active; AID 624466;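 active means inhibition above a per-plate cutoff, the mean inhibition of test compounds on that plate plus 3 SD, cut at about 49% in these data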
#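 Material: RD-HGA16 CHO cells with stable hTAAR1 and Gα16; Dosing: single nominal final test compound concentration of 3 µM; Schedule: seeding 17-24 h prior, 75-min 37 °C, 30-min RT dye loading; Detection: kinetic Fluo-8 calcium fluorescence measurement; Measure: % inhibition from peak post-agonist over basal fluorescence ratio; Benchmarks: vehicle and agonist controls.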
# CRFR2-BP antag: antagonists of CRF-binding protein/CRF-R2 receptor complex; HEK293 CRF-R2/CRF-BP, CRF-induced calcium fluorescence; inhibition, % at 11.8 µM; 350,000 tested, 0.59% active; AID 588475;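 active means inhibition of the ligand-induced calcium signal above about 50% at the single tested concentration, limit read from the data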
# CRFBP-R2 agonist: CRF-BP/CRF-R2 complex agonism | AID 588473 | activation, % at 13.2 µM | 350,000 tested, 0.46% active | HEK293 CRF-R2/CRF-BP, calcium dye fluorescence (FLIPR); percent of saturating CRF peptide response;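 active means activation of at least 50%, plus an integration ratio under a set limit after plate pattern correction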
# TMEM16A reconf: re-confirmation of mouse TMEM16A chloride channel inhibitors; 2,300 tested, 39% active; inhibition, % at 10 µM; AID 652189; shares compounds with ANO1 block; HEK293 TMEM16A/YFP-H148Q, iodide quench fluorescence; ionomycin added to raise cell calcium;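 active means mean duplicate percent inhibition, scaled so buffer wells are 0 and the reference blocker 100, over three buffer SD above buffer mean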
# HEK293 Ca mobil: alters calcium mobilization in TMEM16A HEK293 cells, counter-screen | AID 652231 | 2,300 tested, 2% active | calcium response (% of ionomycin), % at 10 µM | TMEM16A/YFP HEK293, Fluo4 calcium mobilization | shares compounds with ANO1 block;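 active means duplicate-averaged calcium signal over 20% of the ionomycin maximum, relative to buffer baseline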;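 further: each well's signal is peak minus trough fluorescence divided by its pre-addition baseline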
# Parental YFP cnt: counter-screen for TMEM16A inhibitors: effect in parental YFP-HEK293 cells; shares compounds with ANO1 block; iodide YFP quench, ionomycin; YFP ratio F(max-min)/F0 at 10 µM; 2,300 tested, under 10 active; AID 652233;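 active means yellow fluorescent protein signal ratio exceeding the buffer control mean by over 5 SD of those controls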;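 further: ratio is mean of duplicate wells from kinetic YFP trace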
# ClC-1 rat inh: rat ClC-1 inhibition, TMEM16A specificity screen. shares compounds with ANO1 block. ratio percent, % at 10 µM. CHO ClC-1-YFP, iodide influx fluorescence quench; iodide control reads 0, buffer control 100. 2,300 tested, under 10 active;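 active means duplicate-mean ratio percent above the mean of iodide-only control wells, which defines zero, plus 5 of their SD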;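 further: higher percent means stronger block of ClC-1 iodide influx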
# Hits are given with their value; – = inactive; · = not tested or not shown. Hits are enriched below; roughly 3.9% of the tested compounds scored in any of these assays.
SMILES,ANO1 activ,TAAR1 ag,ANO1 block,TAAR1 antag,CRFR2-BP antag,CRFBP-R2 agonist,TMEM16A reconf,HEK293 Ca mobil,Parental YFP cnt,ClC-1 rat inh
Cc1c(Cl)c(C(=O)NC2C3CC4CC(C3)CC2C4)nn1C (stereo not given),–,–,100,–,–,–,–,–,–,–
CCOc1ccc(N(C)S(=O)(=O)c2cc(-c3cc(C)no3)ccc2C)cc1,–,–,100,65,–,–,31%,–,–,–
Cc1[nH]n(-c2ccccc2)c(=O)c1/C=N/NC(=O)c1cccc([N+](=O)[O-])c1,–,–,–,–,–,–,·,·,·,·
O=C(NCCc1ccccc1F)C1CC(=O)N(c2cccc(C(F)(F)F)c2)C1 (stereo not given),–,–,·,–,–,–,·,·,·,·
O=C(O)c1ccccc1Cc1ccc2c(c1)CCCC2,–,–,·,–,–,–,·,·,·,·
Nc1cc(S(=O)(=O)Nc2ccccc2Cl)ccc1N1CCOCC1,–,–,–,–,–,–,·,·,·,·
CCN1C(=O)[C@H]2[C@@H](c3ccc(-c4ccc(C(C)=O)cc4)cc3)N[C@@](Cc3ccccc3)(C(=O)OC)[C@H]2C1=O,–,–,–,–,–,–,·,·,·,·
O=S(=O)(NCC(c1ccco1)N1CCc2ccccc2C1)c1ccc(F)cc1 (stereo not given),–,–,25,–,–,–,36%,–,–,–
CC(OC(=O)Cn1c(C(F)(F)F)nc2ccccc21)C(=O)N1CCCc2ccccc21 (stereo not given),–,–,100,–,–,–,–,–,–,–
Cc1ccccc1C(=O)N1CCC(C(=O)N(C)CCOc2ccccc2)CC1,–,–,–,–,–,–,·,·,·,·
CCOc1ccc(CCNC(=O)C2CCCN2C(=O)OCc2ccccc2)cc1OCC (stereo not given),–,–,–,–,–,–,·,·,·,·
CN(C)C(=O)CCc1ccc2c3c([nH]c2c1)[C@]1(CCC2CCCC2)[C@@H](C(=O)N2CCOCC2)C[C@H](CC(=O)NC(C)(C)C)C(=O)N1CC3,·,–,·,–,–,–,·,·,·,·
CCOc1c(Cl)cc(C(=O)Nc2ccccc2C(=O)O)cc1Cl,–,–,100,–,–,–,50%,–,–,–
CN(C(=O)COC(=O)c1cc([N+](=O)[O-])ccc1Cl)c1ccccc1,–,–,–,–,–,–,·,·,·,·
CCNC(=S)NNC(=O)c1cc(-c2cccc(OCC)c2)nc2ccccc12,–,–,25,–,–,–,–,–,–,–
Cc1onc(-c2ccccc2Cl)c1C(=O)Nc1cccc(-c2cn3cccnc3n2)c1,–,·,25,·,–,–,–,–,–,–
OC(Cn1ccnc1)c1ccc(Cl)cc1Cl (stereo not given),–,–,–,–,–,–,·,·,·,·
COc1ccc(CNC(=O)C2(C)Cc3ccccc3C(=O)O2)cc1 (stereo not given),–,–,–,–,–,–,·,·,·,·
O=C(N/N=C/c1cc2ccccc2[nH]1)c1ccccc1Cl,–,–,–,–,–,–,·,·,·,·
Cc1nnsc1C(=O)N/N=C/c1ccccc1,–,–,–,–,–,–,·,·,·,·
CC(C)Oc1ccc(C(=O)NCCCNC(=O)c2cccnc2)cc1,–,–,–,–,–,–,·,·,·,·
Oc1ccc(NCc2cccc(OCc3ccccc3)c2)cc1,–,–,25,–,–,–,–,26%,–,–
CN(C(=O)COc1ccc([N+](=O)[O-])cc1)C1CCS(=O)(=O)C1 (stereo not given),–,–,–,–,–,–,·,·,·,·
c1ccc(-c2nc(-n3nc4ccccc4n3)nc3ccccc23)cc1,–,–,100,65,–,–,–,–,–,–
Cc1c(C(=O)Nc2cccnc2)oc2ccc(Br)cc12,–,–,–,–,–,–,·,·,·,·
SMILES,ANO1 activ,TAAR1 ag,ANO1 block,TAAR1 antag,CRFR2-BP antag,CRFBP-R2 agonist,TMEM16A reconf,HEK293 Ca mobil,Parental YFP cnt,ClC-1 rat inh
O=C(NCc1ccccc1)c1cc2nc(C3CC3)cc(C(F)(F)F)n2n1,–,–,100,–,–,–,–,–,–,–
CCn1nc(C)c(CNC(=O)c2cc(COc3ccc(F)cc3Cl)on2)c1C,–,–,25,–,–,–,24%,–,–,–
Cc1cc(/C=C2\SC(=S)N(Cc3ccco3)C2=O)c(C)n1-c1ccccc1,–,–,–,–,–,–,·,·,·,·
Cc1nc(-c2ccc(Cl)cc2)sc1C1(C)CC(c2ccccc2)=NO1 (stereo not given),–,–,–,–,–,–,·,·,·,·
Cc1cccc(N2CCN(C(=O)CCC(=O)N3CC(C)Oc4ccccc43)CC2)c1C (stereo not given),–,–,25,–,–,–,–,–,–,–
Fc1ccc(Nc2nnc(C(F)(F)F)s2)cc1Cl,-6.8,–,100,–,–,–,49%,–,–,–
COc1ccc(-c2c(C(F)(F)F)[nH]n3c(=O)cc(-c4ccccc4)nc23)cc1,–,–,100,–,70,–,49%,–,–,–
Cc1ccc(NC(=O)C(C)NS(=O)(=O)c2ccc(F)cc2)cc1C (stereo not given),–,–,25,–,–,–,–,–,–,–
CCOC(=O)CNC(=O)COc1coc(CN2CCN(Cc3ccccc3)CC2)cc1=O,–,–,–,–,–,–,·,·,·,·
CC(C)(C)c1cc(CCC(=O)NNC(=O)c2ccco2)cc(C(C)(C)C)c1O,–,–,–,–,–,–,·,·,·,·
CCOc1ccc(C(=O)N2CCC3(CC2)NCCc2[nH]cnc23)cc1,–,–,–,–,–,–,·,·,·,·
COc1ccc(-c2csc(NC(=O)C3CCN(C(=O)c4ccc(F)cc4)CC3)n2)cc1OC,–,–,100,–,–,–,20%,–,–,–
COc1ccc(-c2csc3nc(C)nc(N4CCCCC4)c23)cc1OC,–,–,–,–,–,–,·,·,·,·
COc1cccc(CN(C)C(=O)CNC(=O)c2sc3ccccc3c2Cl)c1OC,–,–,25,–,–,–,–,–,–,–
CCCCSc1oc(-c2ccco2)nc1S(=O)(=O)c1ccccc1,–,–,25,–,–,–,–,–,–,–
O=C(Cc1cccs1)NNC(=O)c1ccccc1Cl,–,–,·,–,–,–,·,·,·,·
COc1cc(C(=O)NC(=S)Nc2nc(-c3ccc(F)cc3)cs2)cc(OC)c1OC,–,–,–,–,–,–,·,·,·,·
Cc1cc(C(=O)NCC(=O)OCC(=O)Nc2ccc(OC(F)F)cc2)ccc1[N+](=O)[O-],–,–,25,–,–,–,–,–,–,–

# Screens: PubChem BioAssay, several laboratories
